High-throughput results: PubChem BioAssay, several laboratories
PREPL inh: inhibits the human prolyl oligopeptidase-like enzyme; Q4J6C6; recombinant PREPL, fluorescence polarization activity-based probe; inhibition, % at 5.96 µM; 320,000 tested, 0.68% active; AID 2751; in the data active means inhibition above about 43%;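 further: 0% = enzyme with DMSO and 100% = wells lacking enzyme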
UBC13 inh: inhibitors of human UBC13 polyubiquitin chain formation | TR-FRET | AID 485273 | 330,000 tested, 0.47% active | P61088 | inhibition, % at 20 µM; in the data active means inhibition above about 45%, passing the limit was not always enough
Target sequence (P61088 whole entry, looked up): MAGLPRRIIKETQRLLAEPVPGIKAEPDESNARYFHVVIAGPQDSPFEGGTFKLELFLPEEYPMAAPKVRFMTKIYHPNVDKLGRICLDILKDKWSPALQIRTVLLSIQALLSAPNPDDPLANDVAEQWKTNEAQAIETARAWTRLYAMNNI
EBNA-1 inh: blocks EBNA-1 binding to DNA; 300,000 tested, 0.34% active; EBNA-1 DNA binding, fluorescence polarization; inhibition, % at 14.8 µM; AID 1950; in the data active means inhibition above about 28%
ZTA counter: blocks Epstein-Barr virus ZTA, an EBNA-1 counter-screen | P03206 | ZTA-DNA binding, fluorescence polarization | inhibition, % at 11 µM | 320,000 tested, 0.15% active | AID 2234; in the data active means inhibition above about 33%
Target sequence (P03206 whole entry, looked up): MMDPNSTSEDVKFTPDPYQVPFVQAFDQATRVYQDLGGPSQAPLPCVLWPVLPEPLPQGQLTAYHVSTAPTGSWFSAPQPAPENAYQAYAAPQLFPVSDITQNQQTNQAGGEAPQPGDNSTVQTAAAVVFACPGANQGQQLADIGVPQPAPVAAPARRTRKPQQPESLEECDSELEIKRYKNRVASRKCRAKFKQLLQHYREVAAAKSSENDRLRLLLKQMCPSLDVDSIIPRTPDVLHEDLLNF
Apaf1 inhib: human Apaf-1 inhibition. 330,000 tested, 0.71% active. reconstituted apoptosome caspase-3 activity, DEVD-Rh110 fluorescence. inhibition, % at 20 µM. O14727. AID 489030; active means inhibition of at least 40% at 20 µM;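 further: plate controls were DMSO wells for no effect and DEVD-CHO caspase inhibitor wells for full effect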
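Material: reconstituted apoptosome with Apaf-1, cytochrome c, caspase-9, procaspase-3, dATP; medium: pH 7.5 Hepes buffer with CHAPS, BSA, DTT; also added: cytochrome c and DEVD-Rh110 substrate; timing: 30 min plus 50 min, RT; signal: Rh110 fluorescence intensity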
Apaf-1 inh conf: confirmation of Apaf-1 inhibitors; shares compounds with Apaf1 inhib; reconstituted apoptosome, caspase-3 DEVD-Rh110 fluorescence; inhibition, % at 20 µM; 1,800 tested, 25% active; AID 504614;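 active means mean inhibition of at least 40% at 20 µM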;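 further: plate controls were DMSO wells for no effect and DEVD-CHO caspase inhibitor control wells for full effect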
Rh110 interf inh: counter-screen for Apaf-1 inhibitors: fluorescence interference; 1,800 tested, under 10 active; activation (fluorescence interference), % at 20 µM; shares compounds with Apaf1 inhib; Rh110 fluorescence interference, quenched caspase reaction; AID 504615;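 active means signal rise of 40% or more at 20 µM, treated as a fluorescence artifact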
Apaf1 inh interf: shows fluorescence interference in the Apaf-1 inhibitor assay format; shares compounds with Apaf1 inhib; fluorescence interference counterscreen, Apaf-1 assay format; AID 588538; IC50, µM; 460 tested, under 10 active; call rule not given here
* hit, by the source's call; · = no result given. Sampled rows, rich in hits. Any-hit rate of the full collection: about 1.7%.

SMILES | PREPL inh | UBC13 inh | EBNA-1 inh | ZTA counter | Apaf1 inhib | Apaf-1 inh conf | Rh110 interf inh | others
Nc1cc(=O)[nH]c(SCC(=O)c2ccc(F)cc2)n1 | 3.0 | 5.4 | 1.2 | -15.1 | 3.8 | · | ·
CC1CCCC(NC(=O)CNC(=S)N(Cc2ccccc2)Cc2cccs2)C1C (stereo not given) | 11.8 | -10.4 | 1.3 | -8.1 | 26.9 | · | ·
CC(=O)NC(=S)Nc1cccc2ccc(C)nc12 | 9.7 | -2.7 | -5.6 | -6.4 | 0.2 | · | ·
COC(=O)C1=C(C)N(Cc2ccccc2)C(=NCc2ccc3c(c2)OCO3)N[C@H]1c1ccccc1 | -10.1 | 38.7 | · | · | 44.5* | 18.9 | 21.8
Sc1nnc(-c2ccc(Cl)cc2)n1Cc1ccccc1 | 1.0 | 4.0 | · | 1.2 | 14.3 | · | ·
Cc1[nH]n(-c2ccccc2)c(=S)c1C=NCCCN=Cc1c(C)[nH]n(-c2ccccc2)c1=S | 23.8 | -13.7 | -6.1 | -5.4 | 62.6* | -7.5 | 1.1
O=C(NC1=C(NC2CCS(=O)(=O)C2)C(=O)c2ccccc2C1=O)c1ccccc1 (stereo not given) | 11.0 | -90.9 | -7.1 | -5.3 | 88.1* | 91.7* | 6.9 | Apaf1 inh interf=>100
O=C1C=C(Nc2ccccc2C(=O)O)c2ccccc2C1=O | 12.4 | -100.2 | -0.9 | 12.1 | 91.4* | 93.3* | -1.2 | Apaf1 inh interf=>100
CCOc1ccc(C2CC(c3ccccc3)Nc3nc(N)nn32)cc1 (stereo not given) | 18.1 | -2.8 | -4.7 | -5.4 | 18.4 | · | ·
O=C(CCC1CCCCC1)NCCN1C2=NC[C@@H](Cc3ccccc3)N2C[C@H]1Cc1ccc(O)cc1 | -59.4 | 15.4 | -33.9 | -7.9 | 45.1* | 14.4 | 16.1
CCCN(C(=O)c1ccc(S(=O)(=O)N2CCCC2)cc1)C1CCS(=O)(=O)C1 (stereo not given) | 1.6 | 2.7 | · | 2.6 | -8.7 | · | ·
COc1ccccc1-c1cc(C(=O)Nc2cccnc2)no1 | -2.9 | · | -3.6 | -8.4 | · | · | ·
Cc1ccc(NC(=O)CN2C(=O)S/C(=C/c3ccc(-c4cc(C(=O)O)ccc4C)o3)C2=O)cc1C | -3.8 | -20.6 | -5.9 | -20.0 | 41.6* | 38.4 | 9.7
CCc1cc[n+](C2=C([O-])c3ccccc3C(=O)/C2=N\S(=O)(=O)c2cccs2)cc1 | 37.9 | -104.7 | -1.1 | -5.0 | 68.2* | 63.5* | 2.0 | Apaf1 inh interf=>100
O=C(Nc1ccc(Cl)cc1)Nc1ccc(Cl)c(Cl)c1 | 5.0 | 10.8 | · | 10.3 | 1.6 | · | ·
Nc1nc(SCC(=O)Nc2ccc(OC(F)(F)F)cc2)[nH]c(=O)c1NC(=O)c1ccc(Br)o1 | -0.5 | -13.7 | -13.9 | 2.0 | -0.2 | · | ·
CCOc1ccccc1N1CSC2=C(C#N)C(c3c(OC)ccc4ccccc34)CC(=O)N2C1 (stereo not given) | 3.0 | -57.7 | 1.0 | 9.7 | 40.8* | 22.2 | 3.8
CC1(OC(=O)c2ccc(Cl)nc2)C(=O)C=C2C=C3CCCN3C=C2C1=O (stereo not given) | 2.9 | -54.3 | 6.4 | 26.8 | 44.2* | 39.9 | 5.6
COc1ccccc1NC(=O)Nc1ccc(N2CCOCC2)cc1 | 11.2 | 8.1 | 5.8 | 15.1 | 0.6 | · | ·
COc1ccc(Nc2nc(N)c([N+](=O)[O-])c(N3CCCC3)n2)cc1 | 11.5 | 3.3 | -2.9 | -5.0 | 11.5 | · | ·
COC(=O)c1ccccc1Nc1ccccc1 | -7.5 | 5.8 | -13.2 | -16.9 | 8.1 | · | ·
O=C1N/C(=C\c2ccc(O)cc2)C(=O)c2ccccc21 | 10.6 | -48.0 | -8.9 | 8.6 | 97.0* | 73.6* | -0.3 | Apaf1 inh interf=>100
Cc1ccc(S(=O)(=O)/N=C2/C=C(Sc3ncn[nH]3)C(=O)c3ccccc32)c(C)c1 | 11.9 | · | 5.8 | 31.1 | · | · | ·
CN1C(=O)c2cccc3c(S(=O)(=O)NCc4ccco4)ccc1c23 | 1.4 | -13.0 | 4.9 | -17.3 | 54.5* | 16.0 | 3.1
O=C(CC1Nc2cccc3cccc(c23)NC1=O)Nc1ccc(F)cc1 (stereo not given) | 33.3 | -52.2 | -14.4 | 12.1 | 95.6* | 19.6 | 7.1
